Test results published in ChEMBL document CHEMBL2331169, “Search for α3β₂/₃γ2 subtype selective ligands that are stable on human liver microsomes” (Bioorg Med Chem, 2013).
Calls of active or inactive are those of the source. The rule behind the calls is not given here.

Experiments:
[1] = Metabolic stability in human liver microsomes assessed as compound remaining at 10 uM measured at 60 mins by LC-MS/MS analysis relative to control; format: ADME, Microsome; conditions: read-out: Stability
Summary of the method: (§1)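 Pooled human liver microsomes (150 donors, 0.5 mg protein/ml) with 2.5 mM NADPH and 3.3 mM MgCl2 in 100 mM phosphate pH 7.4, 0.1% DMSO final, 37 °C, reaction started with microsomes. Aliquots quenched in cold acetonitrile with internal standard; LC-MS/MS in positive-ion ESI MRM mode. Percent remaining is analyte/internal-standard peak-area ratio versus 0 min ×100; duplicates.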

[2] = Metabolic stability in heat inactivated human liver microsomes assessed as compound remaining at 10 uM measured at 60 mins by LC-MS/MS analysis relative to control; format: ADME, Microsome; conditions: read-out: Stability
Summary of the method: (§2)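 Control incubation with heat-inactivated human liver microsomes (0.5 mg protein/ml) in 100 mM phosphate pH 7.4, 37 °C, sampled at 0 and 60 min. Samples quenched in acetonitrile with internal standard and analysed by LC-MS/MS. Percent remaining is the peak-area ratio relative to 0 min ×100; duplicates.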

[3] = Metabolic stability in human liver microsomes assessed as compound remaining at 10 uM measured at 30 mins by LC-MS/MS analysis relative to control; format: ADME, Microsome; conditions: read-out: Stability; summary of the method: as §1
[4] = Metabolic stability in human liver microsomes assessed as compound remaining at 10 uM measured at 15 mins by LC-MS/MS analysis relative to control; format: ADME, Microsome; conditions: read-out: Stability; summary of the method: as §1
[5] = Metabolic stability in human liver microsomes assessed as compound remaining at 1 uM measured at 15 mins by LC-MS/MS analysis relative to control; format: ADME, Microsome; conditions: read-out: Stability; summary of the method: as §1
[6] = (§3) Metabolic stability in human liver microsomes assessed as compound remaining at 1 uM measured at 60 mins by LC-MS/MS analysis relative to control; format: ADME, Microsome; conditions: liver microsomes, read-out: Stability; summary of the method: as §1
[7] = (§4) Metabolic stability in heat inactivated human liver microsomes assessed as compound remaining at 1 uM measured at 60 mins by LC-MS/MS analysis relative to control; format: ADME, Microsome; conditions: heat-inactivated liver microsomes, read-out: Stability; summary of the method: as §2
[8] = (§5) Metabolic stability in human liver microsomes assessed as compound remaining at 1 uM measured at 30 mins by LC-MS/MS analysis relative to control; format: ADME, Microsome; conditions: liver microsomes, read-out: Stability; summary of the method: as §1
[9] = molecular target: T1, GABA A receptor alpha-2/beta-2/gamma-2 (Rattus norvegicus) (UniProt P18508+P23576+P63138); experiment: Agonist activity at rat GABAA alpha2beta3gamma2 receptor expressed in Xenopus oocytes assessed as stimulation of GABA-induced chloride current at 100 nM incubated 30 secs prior to GABA induction measured after 15 mins by two-electrode voltage clamp assay relative to control; format: cell-based; conditions: Oocyte
Summary of the method: (§6)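 Rat GABAA β3 and γ2 cDNAs plus α1, α2, α3 or α5 cDNA injected into Xenopus oocytes; follicle layers removed 36 h later. Two-electrode recording with […]-filled electrodes; oocytes perfused with Ringer (90 mM NaCl, 5 mM HEPES pH 7.4, 1 mM MgCl2, KCl, CaCl2) switched to GABA at EC3 with drug (0.1% DMSO final). Mean ± SEM, 3–4 oocytes, ≥2 batches.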

[10] = molecular target: T2, GABA A receptor alpha-5/beta-3/gamma-2 (Rattus norvegicus) (UniProt P18508+P19969+P63079); experiment: Agonist activity at rat GABAA alpha5beta3gamma2 receptor expressed in Xenopus oocytes assessed as stimulation of GABA-induced chloride current at 100 nM incubated 30 secs prior to GABA induction measured after 15 mins by two-electrode voltage clamp assay relative to control; format: cell-based; conditions: Oocyte; summary of the method: as §6
[11] = molecular target: T3, GABA-A receptor; alpha-1/beta-2/gamma-2 (Rattus norvegicus) (UniProt P18508+P62813+P63138); experiment: Agonist activity at rat GABAA alpha1beta3gamma2 receptor expressed in Xenopus oocytes assessed as stimulation of GABA-induced chloride current at 1 uM incubated 30 secs prior to GABA induction measured after 15 mins by two-electrode voltage clamp assay relative to control; format: cell-based; conditions: Oocyte; summary of the method: as §6
[12] = molecular target: Gamma-aminobutyric acid receptor subunit alpha-3 (Rattus norvegicus) (UniProt P20236); experiment: Agonist activity at rat GABAA alpha3beta3gamma2 receptor expressed in Xenopus oocytes assessed as stimulation of GABA-induced chloride current at 100 nM incubated 30 secs prior to GABA induction measured after 15 mins by two-electrode voltage clamp assay relative to control; format: cell-based; conditions: Oocyte; summary of the method: as §6
[13] = molecular target: Gamma-aminobutyric acid receptor subunit alpha-3 (Rattus norvegicus) (UniProt P20236); experiment: Agonist activity at rat GABAA alpha3beta3gamma2 receptor expressed in Xenopus oocytes assessed as stimulation of GABA-induced chloride current at 1 uM incubated 30 secs prior to GABA induction measured after 15 mins by two-electrode voltage clamp assay relative to control; format: cell-based; conditions: Oocyte; summary of the method: as §6
[14] = molecular target: T2, GABA A receptor alpha-5/beta-3/gamma-2 (Rattus norvegicus); experiment: Agonist activity at rat GABAA alpha5beta3gamma2 receptor expressed in Xenopus oocytes assessed as stimulation of GABA-induced chloride current at 1 uM incubated 30 secs prior to GABA induction measured after 15 mins by two-electrode voltage clamp assay relative to control; format: cell-based; conditions: Oocyte; summary of the method: as §6
[15] = molecular target: T3, GABA-A receptor; alpha-1/beta-2/gamma-2 (Rattus norvegicus); experiment: Agonist activity at rat GABAA alpha1beta3gamma2 receptor expressed in Xenopus oocytes assessed as stimulation of GABA-induced chloride current at 100 nM incubated 30 secs prior to GABA induction measured after 15 mins by two-electrode voltage clamp assay relative to control; format: cell-based; conditions: Oocyte; summary of the method: as §6
[16] = molecular target: T1, GABA A receptor alpha-2/beta-2/gamma-2 (Rattus norvegicus); experiment: Agonist activity at rat GABAA alpha2beta3gamma2 receptor expressed in Xenopus oocytes assessed as stimulation of GABA-induced chloride current at 1 uM incubated 30 secs prior to GABA induction measured after 15 mins by two-electrode voltage clamp assay relative to control; format: cell-based; conditions: Oocyte; summary of the method: as §6
Liver microsomes [17] = experiment: as §3; format: ADME, Microsome; conditions: microsomes, 1 h, 1 µM; summary of the method: as §1
Liver microsomes [18] = experiment: as §5; format: ADME, Microsome; conditions: microsomes, 0.5 h, 1 µM; summary of the method: as §1
Liver microsomes [19] = experiment: as §4; format: ADME, Microsome; conditions: microsomes, 1 h, 1 µM; summary of the method: as §2
Rattus norvegicus [20] = experiment: Sedative activity in rat assessed as reduction of D-amphetamine sulfate-induced locomotion at 10 to 100 mg/kg, ip administered 20 mins prior to testing measured for 90 mins relative to vehicle-treated control; format: functional, organism-based
Summary of the method: (§7)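 Rats kept ≥10 days on a reversed light/dark cycle. Drug or saline (2 ml/kg) given i.p. 20 min before an open-field arena; spontaneous x–y locomotion recorded 30 min by beam breaks. D-amphetamine sulfate 0.5 mg/kg i.p. then given, and locomotion recorded a further 90 min.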

Rattus norvegicus [21] = experiment: Anxiolytic activity in rat assessed as increase in time spent in lighted area at 10 to 100 mg/kg, ip administered 20 mins prior to testing measured for 30 mins by light/dark cycle test relative to vehicle-treated control; format: functional, organism-based
Rattus norvegicus [22] = experiment: Sedative activity in rat assessed as reduction of D-amphetamine sulfate-induced locomotion at 3 mg/kg, ip administered 20 mins prior to testing measured for 90 mins relative to vehicle-treated control; format: functional, organism-based; parameters: dose 3 mg/kg; summary of the method: as §7
Rattus norvegicus [23] = experiment: Anxiolytic activity in rat assessed as increase in time spent in lighted area at 3 mg/kg, ip administered 20 mins prior to testing measured for 30 mins by light/dark cycle test relative to vehicle-treated control; format: functional, organism-based; parameters: dose 3 mg/kg

Sequence of Gamma-aminobutyric acid receptor subunit alpha-3 (Rattus norvegicus) (P20236 whole entry): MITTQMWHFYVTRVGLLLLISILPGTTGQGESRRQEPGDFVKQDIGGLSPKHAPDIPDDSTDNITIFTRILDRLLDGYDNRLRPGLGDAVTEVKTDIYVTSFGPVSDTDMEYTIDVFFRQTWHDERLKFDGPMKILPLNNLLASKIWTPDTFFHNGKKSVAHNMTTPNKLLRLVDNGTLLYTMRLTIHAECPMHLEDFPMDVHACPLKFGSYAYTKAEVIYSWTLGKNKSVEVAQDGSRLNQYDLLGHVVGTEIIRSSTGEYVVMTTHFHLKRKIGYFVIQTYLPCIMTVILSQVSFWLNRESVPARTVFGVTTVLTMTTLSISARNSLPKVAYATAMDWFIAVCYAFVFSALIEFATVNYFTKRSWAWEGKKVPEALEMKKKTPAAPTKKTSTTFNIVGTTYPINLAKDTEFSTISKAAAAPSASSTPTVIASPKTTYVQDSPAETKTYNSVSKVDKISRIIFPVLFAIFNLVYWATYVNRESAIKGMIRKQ

| Compound | remaining at 1 h, 10 µM [1] [%] | remaining at 1 h, 10 µM [2] [%] | remaining at 0.5 h, 10 µM [3] [%] | remaining at 0.25 h, 10 µM [4] [%] | remaining at 0.25 h, 1 µM [5] [%] | remaining at 1 h, 1 µM [6] [%] | remaining at 1 h, 1 µM [7] [%] | remaining at 0.5 h, 1 µM [8] [%] | Activity [9] [%] | Activity [10] [%] | Activity [11] [%] | Activity [12] [%] | Activity [13] [%] | Activity [14] [%] | Activity [15] [%] | Activity [16] [%] | other results |
| --- | --- | --- | --- | --- | --- | --- | --- | --- | --- | --- | --- | --- | --- | --- | --- | --- | --- |
| C#Cc1ccc2c(c1)C(c1ccccn1)=NCc1c(C(=O)OCC)ncn1-2 | 76.1 | 95.4 | 90.4 | 103 | 106 | 80.2 | 93.8 | 95.6 |  |  |  |  |  |  |  |  |  |
| C#Cc1ccc2c(c1)C(c1ccccc1)=NCc1c(C(=O)OCC)ncn1-2 | 1.7 | 102 | 13.9 | 47.6 | 41.4 | 1.5 | 107 | 11.2 |  |  |  |  |  |  |  |  |  |
| C#Cc1ccc2c(c1)C(c1ccccc1)=NCc1c(C(=O)NC)ncn1-2 | 82.8 | 114 | 104 | 107 | 87.3 | 5.2 | 114 | 37.5 | 211 | 257 | 192 | 412 | 831 | 307 | 132 | 287 |  |
| C#Cc1ccc2c(c1)C(c1ccccc1F)=NCc1c(-c3nc(C(C)C)no3)ncn1-2 |  |  |  |  |  |  |  |  | 154 | 239 | 234 | 226 | 460 | 331 | 140 | 225 |  |
| C#Cc1ccc2c(c1)C(c1ccccn1)=NCc1c(C(=O)NC)ncn1-2 | 110 | 110 | 106 | 104 | 109 |  | 110 |  | 140 | 122 | 171 | 163 | 376 | 182 | 117 | 226 | Stability (Liver microsomes [17]): 136.4%; Stability (Liver microsomes [18]): 126% |
| C#Cc1ccc2c(c1)C(c1ccccc1)=NCc1c(-c3nc(C(C)C)no3)ncn1-2 | 96.6 | 119 | 108 | 109 | 100 | 90.8 |  | 110 | 160 | 175 | 150 | 195 | 381 | 291 | 107 | 281 | Stability (Liver microsomes [19]): 137.5%; Activity (Rattus norvegicus [20]): inactive; Activity (Rattus norvegicus [21]): Active |
| C#Cc1ccc2c(c1)C(c1ccccc1)=NCc1c(C(=O)O)ncn1-2 | 94.8 | 97.2 | 94.8 | 95.3 | 108 | 111 | 106 | 110 |  |  |  |  |  |  |  |  |  |
| C#Cc1ccc2c(c1)C(c1ccccc1F)=NCc1c(C(=O)NC)ncn1-2 | 103 | 108 | 103 | 96.8 | 97.3 | 92.3 | 116 | 95.9 | 241 | 326 | 201 | 349 | 485 | 361 | 152 | 287 |  |
| CN1C(=O)CN=C(c2ccccc2)c2cc(Cl)ccc21 |  |  |  |  |  |  |  |  |  |  |  |  |  |  |  |  | Activity (Rattus norvegicus [22]): Active; Activity (Rattus norvegicus [23]): Active |
| C#Cc1ccc2c(c1)C(c1ccccn1)=NCc1c(C(=O)O)ncn1-2 | 85.9 | 88.3 | 86.1 | 91.4 | 102 | 110 | 97 | 105 |  |  |  |  |  |  |  |  |  |
| C#Cc1ccc2c(c1)C(c1ccccc1F)=NCc1c(C(=O)OCC)ncn1-2 | 0.6 | 110 | 3.6 | 20 | 13.5 | 0.3 | 102 | 2.2 |  |  |  |  |  |  |  |  |  |
| C#Cc1ccc2c(c1)C(c1ccccn1)=NCc1c(-c3nc(C(C)C)no3)ncn1-2 | 95.1 | 91.7 | 99.3 | 106 | 97.8 | 89.5 | 113 | 98.7 | 139 | 130 | 178 | 143 | 375 | 252 | 117 | 236 |  |
